The text below walks through data of ChEMBL document CHEMBL1154414, “In vitro and in vivo activities of T-705 against arenavirus and bunyavirus infections” (Antimicrob Agents Chemother, 2007).

The source made the active and inactive calls. The rule behind the calls is not given here. Bounds are passed on as bounds.

The test system of experiment [1] is Pichinde virus. Kind of experiment: Antiviral activity against Pichinde virus An 4763 infected Syrian golden hamster assessed as animals with detectable virus level in liver at 50 mg/kg, po twice daily for 7 days administered 72 hrs post viral-challenge measured on day 7 of viral infection. Type of experiment: functional. In a few lines: (§1)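 Hamsters (groups of 15, placebo 25-30) were dosed orally by gavage twice daily (drug suspended in 0.4% CMC) after bilateral intraperitoneal challenge with 65 PFU. Five per group were killed on day 7. Liver homogenate or serum was serially diluted onto triplicate B-SC-1 wells, CPE was read at 6-8 days, and the 50% endpoint was taken. Range was 2.8-9.5 log10 CCID50/0.1 g or 0.1 ml, with undetectable assigned <2.8.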

For experiment [2], the system named is Punta Toro virus. Briefly: Antiviral activity against 50 PFU Punta Toro virus Adames infected C57BL/6 mouse assessed as mean serum ALT levels at 10 mg/kg, po twice daily administered 24 hrs post viral challenge measured on day 3 of viral infection. Format: functional. In a few lines: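 Subcutaneous PTV infection was followed by oral gavage twice daily with drug suspended in 0.4% CMC. Serum was collected from 5 sacrificed mice per group (10 placebo) on day 3 or 4. ALT activity was measured by kinetic assay, and sham-infected mice set the baselines.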

Experiment [3] relates to Punta Toro virus. Kind of experiment: Antiviral activity against 50 PFU Punta Toro virus Adames infected C57BL/6 mouse assessed as mean day of death at 30 mg/kg, po twice daily for 5 days administered 24 hrs post viral challenge. Type of experiment: functional. In a few lines:
(§2)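 Groups of 15 mice (25–30 placebo) were inoculated subcutaneously with PTV. Drug in 0.4% carboxymethylcellulose was given by oral gavage twice daily.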

For experiment [4], the system named is Punta Toro virus. Kind of experiment: Antiviral activity against 5000 PFU Punta Toro virus Adames infected C57BL/6 mouse assessed as mean serum ALT levels at 30 mg/kg, po twice daily administered 24 hrs post viral challenge measured on day 3 of viral infection. Type of experiment: functional. The procedure, abridged: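 C57BL/6 mice received subcutaneous PTV, then oral gavage twice daily for 5–7 days. T-705 was given in 0.4% CMC and ribavirin in saline. Five mice per group (10 placebo) were killed on day 3 or 4, and serum was collected. ALT activity was measured by kinetic assay. Three sham-infected mice set baselines.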

Experiment [5] concerns Pichinde virus. Briefly: Antiviral activity against Pichinde virus An 4763 infected Syrian golden hamster assessed as animals with detectable virus level in serum at 50 mg/kg, po twice daily for 7 days administered 24 hrs post viral-challenge measured on day 7 of viral infection. Format: functional. In a few lines:
as §1

The test system of experiment [6] is Punta Toro virus. Kind of experiment: Antiviral activity against 50 PFU Punta Toro virus Adames infected C57BL/6 mouse assessed as survival at 30 mg/kg, po twice daily for 5 days administered 24 hrs post viral challenge. Format: functional, organism-based. Also on record: dose 30 mg/kg. In a few lines:
as §2

Experiment [7] concerns Pichinde virus. Kind of experiment: Antiviral activity against Pichinde virus An 4763 infected Syrian golden hamster assessed as mean viral titer per 0.1 mL of serum at 40 mg/kg, po twice daily for 7 days administered 4 hrs before viral-challenge measured on day 7 of viral infection. Type of experiment: functional.
Experiment [8] relates to Punta Toro virus. Briefly: Antiviral activity against 5000 PFU Punta Toro virus Adames infected C57BL/6 mouse assessed as animals with detectable virus level in serum at 10 mg/kg, po twice daily administered 24 hrs post viral challenge measured on day 3 of viral infection. Format: functional. The procedure, abridged: (§3)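 Mice were infected subcutaneously with PTV and dosed by oral gavage twice daily; 5 per group (10 placebo) were killed on day 3 or 4. Liver homogenate or serum was serially diluted onto triplicate LLC-MK2 monolayers, and CPE was read 6–8 days later. 50% endpoints gave log10 CCID50 per 0.1 g liver or 0.1 ml serum. Detection range was 2.8–9.5; undetectable samples were assigned <2.8.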

Experiment [9] concerns Punta Toro virus. Kind of experiment: Antiviral activity against 500 PFU Punta Toro virus Adames infected C57BL/6 mouse assessed as mean viral titer per 0.1 g of liver at 30 mg/kg, po twice daily administered 24 hrs post viral challenge measured on day 3 of viral infection. Type of experiment: functional. The procedure, abridged:
as §3

For experiment [10], the system named is Pichinde virus. Kind of experiment: Antiviral activity against Pichinde virus An 4763 infected Syrian golden hamster assessed as animals with detectable virus level in serum at 20 mg/kg, po twice daily for 7 days administered 24 hrs post viral-challenge measured on day 7 of viral infection. Type of experiment: functional. The procedure, abridged: as §1
Experiment [11] relates to Punta Toro virus. Kind of experiment: Antiviral activity against 5000 PFU Punta Toro virus Adames infected C57BL/6 mouse assessed as animals with detectable virus level in liver at 30 mg/kg, po twice daily administered 24 hrs post viral challenge measured on day 3 of viral infection. Format: functional. The procedure, abridged: as §3
Experiment [12] has as its system Rift Valley fever virus. Briefly: Antiviral activity against Rift Valley fever virus MP-12 assessed as inhibition of virus-induced visual cytopathic effect after 3 to 5 days. Type of experiment: functional, organism-based. In a few lines: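 Virus in medium with 2% FBS was used at the CCID50 that gave maximal CPE. Half-log drug dilutions (DMSO stock, ≤1% DMSO at the top concentration) were added at infection. EC50 was derived by regression analysis.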

In experiment [13] the test system is Pichinde virus. Kind of experiment: Antiviral activity against Pichinde virus An 4763 infected Syrian golden hamster assessed as mean day of death at 20 mg/kg, po twice daily for 7 days administered 24 hrs post viral-challenge. Type of experiment: functional. In a few lines: (§4)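 Groups of 15 hamsters (placebo 25-30) were challenged intraperitoneally (bilateral, 65 PFU) and dosed twice daily by oral gavage in 0.4% CMC for 5 to 7 days.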

Experiment [14] deals with Punta Toro virus. Briefly: Antiviral activity against 5000 PFU Punta Toro virus Adames infected C57BL/6 mouse assessed as mean day of death at 30 mg/kg, po twice daily for 5 days administered 24 hrs post viral challenge. Type of experiment: functional. The procedure, abridged:
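PTV was inoculated subcutaneously into mice in groups of 15 (25–30 placebo). Dosing was by oral gavage twice daily for 5–7 days, with T-705 suspended in 0.4% CMC and ribavirin in saline. Remaining animals were observed 21–28 days for survival and day of death. Test doses had first been checked for tolerance in uninfected animals.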

Experiment [15] concerns Punta Toro virus. Briefly: Antiviral activity against Punta Toro virus Adames infected Syrian golden hamster assessed as animals with detectable virus level in serum at 30 mg/kg, […] measured on day 4 of viral infection. Format: functional. The settings on record: route oral.
Experiment [16] deals with Pichinde virus. Kind of experiment: Antiviral activity against Pichinde virus An 4763 infected Syrian golden hamster assessed as mean viral titer per 0.1 mL of serum at 20 mg/kg, po twice daily for 7 days administered 24 hrs post viral-challenge. Type of experiment: functional. In a few lines: as §1
Experiment [17] has as its system Punta Toro virus. Kind of experiment: Antiviral activity against 50 PFU Punta Toro virus Adames infected C57BL/6 mouse assessed as animals with detectable virus level in serum at 30 mg/kg, po twice daily administered 24 hrs post viral challenge measured on day 3 of viral infection. Format: functional. The procedure, abridged: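 T-705 was suspended in 0.4% carboxymethylcellulose and given by oral gavage twice daily. Mice were infected subcutaneously with PTV. Five mice per group (10 placebo) were sacrificed on day 3 or 4. Liver homogenate or serum was serially diluted onto triplicate LLC-MK2 monolayers, and CPE was read at 6–8 days. The detection limit was 2.8 log10 CCID50 per 0.1 g liver or 0.1 ml serum.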

In experiment [18] the test system is Pichinde virus. Kind of experiment: Antiviral activity against Pichinde virus An 4763 infected Syrian golden hamster assessed as mean day of death at 40 mg/kg, po twice daily for 7 days administered 4 hrs before viral-challenge. Format: functional. In a few lines:
as §4

The test system of experiment [19] is Pichinde virus. Kind of experiment: Antiviral activity against Pichinde virus An 4763 infected Syrian golden hamster assessed as animals with detectable virus level in liver at 20 mg/kg, po twice daily for 7 days administered 72 hrs post viral-challenge measured on day 7 of viral infection. Format: functional. In a few lines: as §1
Experiment [20] concerns Punta Toro virus. Briefly: Antiviral activity against 5000 PFU Punta Toro virus Adames infected C57BL/6 mouse assessed as mean viral titer per 0.1 mL of serum at 30 mg/kg, po twice daily administered 24 hrs post viral challenge measured on day 3 of viral infection. Type of experiment: functional. In a few lines:
as §3

Take `NC(=O)c1nc(F)cnc1O` [FAVIPIRAVIR]: the Activity in experiment [1] was 100%; in [2], 3273 IU/L; in [3], >21 days; in [4] it was 521 IU/L; in [5], 80%; in experiment [8], 80%. Also, the Activity in experiment [10] worked out at 100%; in [11], 20%; in experiment [13] it was 9.5 days; in experiment [14], 5 days; in experiment [15], 40%; in experiment [17] it was 80%. For the same compound, the Activity was found to be 11 days in experiment [18] and 100% in experiment [19]. The outcome in [6] was Active. The log10CCID50 is <3 in experiment [7], <3.2 in [9], >9 in [16] and <3.3 in experiment [20]. Besides, the EC50 in [12] was found to be 32 µM.
With `NC(=O)c1ncn([C@@H]2O[C@H](CO)[C@@H](O)[C@H]2O)n1` [RIBAVIRIN], the Activity in experiment [1] was 100%; in experiment [2], 846 IU/L; in experiment [3], >21 days; in [4], 1491 IU/L; in experiment [5], 40%; in [8], 100%. Besides, the Activity stood at 80% in [10]; 20% in experiment [11]; 18 days in experiment [13]; 5 days in [14]; 0% in experiment [15]; 100% in experiment [17]. The Activity worked out at 11 days in experiment [18] and 100% in [19]. Further, the outcome in [6] was Active. The log10CCID50 in experiment [7] is recorded as <3; in experiment [9] it was <3.1; in experiment [16] it was <5.1; in experiment [20], <4.2. Further, in experiment [12], the EC50 worked out at 53 µM.
